One block for each compound: values may come before it.
Experiments:
[1] = Drug level in monkey liver microsomes treated with 5-(8-Fluoro-3-(1-(3-methoxyquinolin-6-yl)ethyl)[1,2,4]-triazolo[4,3-a]pyridin-6-yl)-3-methylisoxazole assessed as compound formation in presence of NADPH by LC-MS/MS method; type: ADME, Macaca mulatta; details: rhesus monkey
How it was run: (§1)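 Compound incubated with NADPH in mouse, rat, dog, monkey or human liver microsomes. Metabolites were identified by accurate mass spectrometry and MS/MS, and selected ion chromatograms were used to build metabolite profiles.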

Liver microsome [2] = test: Drug level in human liver microsomes treated with 5-(8-Fluoro-3-(1-(3-methoxyquinolin-6-yl)ethyl)[1,2,4]-triazolo[4,3-a]pyridin-6-yl)-3-methylisoxazole assessed as compound formation in presence of NADPH by LC-MS/MS method; type: ADME; how it was run: as §1
[3] = Drug metabolism in mouse liver microsomes assessed as formation of (S)-2-(8-fluoro-6-(3-methylisoxazol-5-yl)-[1,2,4]triazolo[4,3-a]pyridin-3-yl)-2-(3-methoxyquinolin-6-yl)ethanol formation in presence of NADPH by LC-MS/MS method; type: ADME; how it was run: as §1
[4] = Volume of distribution at steady state in Sprague-Dawley rat at 0.25 mg/kg, iv; type: ADME, organism-based; parameters: dose 0.25 mg/kg, route intravenous; details: in vivo, read-out: Vdss
How it was run: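 Male Sprague-Dawley rats were given a single IV dose of 0.25 mg/kg. The vehicle was DMSO, or for some compounds 20% (w/v) hydroxypropyl β-cyclodextrin in water adjusted to pH 3.5 with MSA. NC marks cases where the terminal disposition rate constant could not be characterized for lack of slope.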

Liver microsome [5] = test: Drug metabolism in rat liver microsomes assessed as formation of (S)-6-(1-(8-fluoro-6-(3-methylisoxazol-5-yl)-[1,2,4]triazolo[4,3-a]pyridin-3-yl)ethyl)quinolin-3-ol in presence of NADPH by LC-MS/MS method; type: ADME; how it was run: as §1
Liver microsome [6] = test: Drug metabolism in dog liver microsomes assessed as formation of (S)-6-(1-(8-fluoro-6-(3-methylisoxazol-5-yl)-[1,2,4]triazolo[4,3-a]pyridin-3-yl)ethyl)quinolin-3-ol in presence of NADPH by LC-MS/MS method; type: ADME, Canis lupus familiaris; how it was run: as §1
Liver microsome [7] = test: Drug metabolism in rat liver microsomes assessed as formation of (S)-2-(8-fluoro-6-(3-methylisoxazol-5-yl)-[1,2,4]triazolo[4,3-a]pyridin-3-yl)-2-(3-methoxyquinolin-6-yl)ethanol in presence of NADPH by LC-MS/MS method; type: ADME; how it was run: as §1
[8] = Drug metabolism in mouse liver microsomes assessed as formation of (S)-6-(1-(8-fluoro-6-(3-methylisoxazol-5-yl)-[1,2,4]triazolo[4,3-a]pyridin-3-yl)ethyl)quinolin-3-ol in presence of NADPH by LC-MS/MS method; type: ADME; how it was run: as §1
[9] = molecular target: T1, Hepatocyte growth factor receptor (Homo sapiens, UniProt P08581); test: Inhibition of HGF-stimulated c-Met autophosphorylation in serum starved human PC3 cells pre-incubated for 1 hr followed by human recombinant HGF stimulation for 10 mins by quantitative electrochemiluminescence immunoassay; type: cell-based, PC-3
T1 sequence (P08581 whole entry): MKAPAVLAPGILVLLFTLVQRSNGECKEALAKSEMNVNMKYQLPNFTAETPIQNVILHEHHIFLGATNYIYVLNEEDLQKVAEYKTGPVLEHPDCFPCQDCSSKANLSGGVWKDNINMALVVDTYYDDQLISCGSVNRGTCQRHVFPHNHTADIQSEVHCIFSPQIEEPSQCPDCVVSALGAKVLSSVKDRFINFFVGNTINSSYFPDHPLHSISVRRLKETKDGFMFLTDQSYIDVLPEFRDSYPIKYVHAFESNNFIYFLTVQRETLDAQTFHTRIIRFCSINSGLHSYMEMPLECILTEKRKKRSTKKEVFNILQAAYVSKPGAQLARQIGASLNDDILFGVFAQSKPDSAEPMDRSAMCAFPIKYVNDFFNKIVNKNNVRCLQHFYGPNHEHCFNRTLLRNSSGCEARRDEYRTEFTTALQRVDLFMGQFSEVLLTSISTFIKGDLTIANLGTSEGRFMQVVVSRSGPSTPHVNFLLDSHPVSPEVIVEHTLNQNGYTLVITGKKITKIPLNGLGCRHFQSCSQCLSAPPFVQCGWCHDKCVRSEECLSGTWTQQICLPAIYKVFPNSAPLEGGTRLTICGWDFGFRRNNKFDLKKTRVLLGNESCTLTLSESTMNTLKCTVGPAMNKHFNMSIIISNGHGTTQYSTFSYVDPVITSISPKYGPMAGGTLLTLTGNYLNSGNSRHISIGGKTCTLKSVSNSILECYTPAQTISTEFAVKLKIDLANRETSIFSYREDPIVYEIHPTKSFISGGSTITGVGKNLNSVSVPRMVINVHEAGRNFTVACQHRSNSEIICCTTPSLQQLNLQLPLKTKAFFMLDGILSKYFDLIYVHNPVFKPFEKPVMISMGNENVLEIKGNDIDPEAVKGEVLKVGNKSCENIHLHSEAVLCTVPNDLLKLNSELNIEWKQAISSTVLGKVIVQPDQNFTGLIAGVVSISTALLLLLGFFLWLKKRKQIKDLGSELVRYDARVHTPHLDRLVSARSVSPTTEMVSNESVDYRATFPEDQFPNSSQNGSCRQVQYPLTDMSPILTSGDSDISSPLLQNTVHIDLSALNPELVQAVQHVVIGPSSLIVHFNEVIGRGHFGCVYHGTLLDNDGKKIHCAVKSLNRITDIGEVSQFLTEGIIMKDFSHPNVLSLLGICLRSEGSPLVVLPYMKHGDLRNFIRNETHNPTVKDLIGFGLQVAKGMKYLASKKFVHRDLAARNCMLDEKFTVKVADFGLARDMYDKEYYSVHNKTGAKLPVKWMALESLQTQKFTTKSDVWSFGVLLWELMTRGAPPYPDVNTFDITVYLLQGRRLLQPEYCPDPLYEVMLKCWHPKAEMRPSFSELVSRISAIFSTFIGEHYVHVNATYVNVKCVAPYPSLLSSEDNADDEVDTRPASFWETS
How it was run: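 Serum-starved PC-3 cells (plated in high-glucose DMEM/10% FBS, then 16 h in low-glucose DMEM with 0.1% BSA) were treated with a 10-point inhibitor dilution for 1 h at 37 °C. Cells were then stimulated with 200 ng/mL recombinant human HGF for 10 min and lysed. Phospho-c-Met was captured with biotinylated anti-c-Met and 4G10 by electrochemiluminescence. IC50, n ≥ 2.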

Liver microsome [10] = test: Drug metabolism in dog liver microsomes assessed as formation of (S)-2-(8-fluoro-6-(3-methylisoxazol-5-yl)-[1,2,4]triazolo[4,3-a]pyridin-3-yl)-2-(3-methoxyquinolin-6-yl)ethanol in presence of NADPH by LC-MS/MS method; type: ADME, Canis lupus familiaris; how it was run: as §1
Liver microsome [11] = test: Drug metabolism in dog liver microsomes assessed as metabolite M3 in presence of NADPH by LC-MS/MS method; type: ADME, Canis lupus familiaris; how it was run: as §1
[12] = AUC (0 to infinity) in Sprague-Dawley rat at 0.25 mg/kg, iv; type: ADME, organism-based, Plasma; parameters: dose 0.25 mg/kg, route intravenous, time infinity; details: Sprague-Dawley, plasma
[13] = Drug metabolism in mouse liver microsomes assessed as formation of (S)-(5-(8-fluoro-3-(1-(3-methoxyquinolin-6-yl)ethyl)-[1,2,4]triazolo[4,3-a]pyridin-6-yl)isoxazol-3-yl)methanol in presence of NADPH by LC-MS/MS method; type: ADME; how it was run: as §1
[14] = molecular target: T1, Hepatocyte growth factor receptor; test: Inhibition of recombinant c-Met kinase domain (unknown origin) incubated for 30 mins using gastrin peptide substrate by HTRF assay
Liver microsome [15] = test: Drug metabolism in dog liver microsomes assessed as formation of (S)-(5-(8-fluoro-3-(1-(3-methoxyquinolin-6-yl)ethyl)-[1,2,4]triazolo[4,3-a]pyridin-6-yl)isoxazol-3-yl)methanol in presence of NADPH by LC-MS/MS method; type: ADME, Canis lupus familiaris; how it was run: as §1
Liver microsome [16] = test: Drug metabolism in human liver microsomes assessed as formation of (S)-2-(8-fluoro-6-(3-methylisoxazol-5-yl)-[1,2,4]triazolo[4,3-a]pyridin-3-yl)-2-(3-methoxyquinolin-6-yl)ethanol in presence of NADPH by LC-MS/MS method; type: ADME; how it was run: as §1
Liver microsome [17] = test: Drug metabolism in rat liver microsomes assessed as metabolite M3 formation in presence of NADPH by LC-MS/MS method; type: ADME; how it was run: as §1
[18] = Drug metabolism in monkey liver microsomes assessed as formation of (S)-2-(8-fluoro-6-(3-methylisoxazol-5-yl)-[1,2,4]triazolo[4,3-a]pyridin-3-yl)-2-(3-methoxyquinolin-6-yl)ethanol in presence of NADPH by LC-MS/MS method; type: ADME, Macaca mulatta; details: rhesus monkey; how it was run: as §1
[19] = Oral bioavailability in Sprague-Dawley rat at 2 mg/kg; type: ADME, organism-based; details: in vivo
How it was run: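 Male Sprague-Dawley rats given 2.0 mg/kg orally in 2% (w/v) hydroxypropylmethylcellulose, 1% (w/v) Tween 80 in water, pH 2.2 (adjusted with HCl or MSA). Some inhibitors instead used 10% (v/v) dimethylacetamide in the same vehicle.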

[20] = Half life in Sprague-Dawley rat at 0.25 mg/kg, iv; type: ADME, organism-based; parameters: dose 0.25 mg/kg, route intravenous; details: in vivo
[21] = Clearance in Sprague-Dawley rat at 0.25 mg/kg, iv; type: ADME, organism-based; parameters: dose 0.25 mg/kg, route intravenous; details: Sprague-Dawley, in vivo
[22] = Drug metabolism in mouse liver microsomes assessed as metabolite M3 formation in presence of NADPH by LC-MS/MS method; type: ADME; how it was run: as §1
Liver microsome [23] = test: Unbound clearance rat liver microsomes at 1 uM in presence of NADPH by LC-MS/MS method; type: ADME
How it was run: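 Aliquots were taken at 0, 10, 20, 30 and 40 min, quenched with an equal volume of acetonitrile, centrifuged and analysed by LC/MS/MS.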

Liver microsome [24] = test: Drug metabolism in rat liver microsomes assessed as formation of (S)-(5-(8-fluoro-3-(1-(3-methoxyquinolin-6-yl)ethyl)-[1,2,4]triazolo[4,3-a]pyridin-6-yl)isoxazol-3-yl)methanol in presence of NADPH by LC-MS/MS method; type: ADME; how it was run: as §1

- Drug metabolism [1]: metabolite_detected
- Drug metabolism (Liver microsome [2]): metabolite_detected
Compound: COc1cnc2ccc([C@H](CO)c3nnc4c(F)cc(-c5cc(C)no5)cn34)cc2c1

- Drug metabolism [3]: metabolite_notdetected
- Vd [4]: 0.18 L/kg
- Drug metabolism (Liver microsome [5]): metabolite_detected
- Drug metabolism (Liver microsome [6]): metabolite_detected
- Drug metabolism (Liver microsome [7]): metabolite_notdetected
- Drug metabolism [8]: metabolite_detected
- IC50 [9]: 6 nM
- Drug metabolism (Liver microsome [10]): metabolite_notdetected
- Drug metabolism (Liver microsome [11]): metabolite_detected
- AUC(0-inf) [12]: 9 µM·h
- Drug metabolism [13]: metabolite_detected
- IC50 [14]: 2 nM
- Drug metabolism (Liver microsome [15]): metabolite_detected
- Drug metabolism (Liver microsome [16]): metabolite_detected
- Drug metabolism (Liver microsome [17]): metabolite_detected
- Drug metabolism [18]: metabolite_detected
- bioavailability [19]: 42%
- half-life [20]: 150 min
- clearance [21]: 1.5 mL/min/kg
- Drug metabolism [22]: metabolite_detected
- CL free (Liver microsome [23]): 14 L/h/kg
- Drug metabolism (Liver microsome [24]): metabolite_detected
Compound: COc1cnc2ccc([C@H](C)c3nnc4c(F)cc(-c5cc(C)no5)cn34)cc2c1
